Measured values: ChEMBL document CHEMBL1155522, “Molecular docking studies of phlorotannins from Eisenia bicyclis with BACE1 inhibitory activity” (Bioorg Med Chem Lett, 2010)

Legend:
Beta-secretase 1 [1] = biological target: T1, Beta-secretase 1 (Homo sapiens, UniProt P56817); experiment: Inhibition of human recombinant BACE1 after 60 mins by FRET assay
Method in brief: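 Test samples dissolved in 10% DMSO; the 50% inhibitory concentration is reported as mean ± S.E.M. of triplicate determinations.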

Beta-secretase 1 [2] = biological target: T1, Beta-secretase 1; experiment: Noncompetitive inhibition of human recombinant BACE1 after 60 mins by Dixon plot analysis
Method in brief: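 Inhibitor dissolved in 10% DMSO and tested at two concentrations. A Dixon plot of reciprocal enzyme velocity (1/V) against inhibitor concentration was used to assign the inhibition type and to derive the Ki of the enzyme–inhibitor complex.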

T1 sequence (P56817 whole entry): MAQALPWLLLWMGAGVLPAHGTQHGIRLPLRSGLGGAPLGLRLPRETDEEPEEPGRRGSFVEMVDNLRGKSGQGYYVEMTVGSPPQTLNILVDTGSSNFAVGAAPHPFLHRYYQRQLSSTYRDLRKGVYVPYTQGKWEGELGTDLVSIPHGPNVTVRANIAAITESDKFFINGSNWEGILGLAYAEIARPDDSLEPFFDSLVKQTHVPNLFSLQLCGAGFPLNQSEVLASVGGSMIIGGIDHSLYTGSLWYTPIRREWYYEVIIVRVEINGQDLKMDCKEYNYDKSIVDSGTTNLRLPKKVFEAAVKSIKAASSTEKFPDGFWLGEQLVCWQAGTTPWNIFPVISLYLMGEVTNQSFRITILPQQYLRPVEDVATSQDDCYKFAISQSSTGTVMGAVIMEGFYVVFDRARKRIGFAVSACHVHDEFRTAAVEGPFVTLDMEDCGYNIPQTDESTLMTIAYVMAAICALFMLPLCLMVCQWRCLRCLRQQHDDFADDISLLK

Structure (SMILES)	Activity (Beta-secretase 1 [1])	IC50 (Beta-secretase 1 [1])	Ki (Beta-secretase 1 [2])
Oc1cc(O)cc(Oc2c(O)cc(O)cc2Oc2c(O)cc(O)cc2O)c1 [TRIPHLOROETHOL A]	Dose-dependent effect	11.7 µM	12.1 µM
Oc1cc(O)cc(Oc2c(O)cc(O)c3c2Oc2c(O)cc(Oc4c(O)cc(Oc5c(O)cc(O)c6c5Oc5c(O)cc(O)cc5O6)cc4O)cc2O3)c1 [DIECKOL]	Dose-dependent effect	2.21 µM	1.5 µM
O=c1c(O)c(-c2ccc(O)c(O)c2)oc2cc(O)cc(O)c12	Dose-dependent effect	–	–
Oc1cc(O)cc(O)c1 [PHLOROGLUCINOL]	Dose-dependent effect	36.5 µM	–
Oc1cc(O)cc(Oc2c(O)cc(O)c3c2Oc2c(O)cc(O)cc2O3)c1 [ECKOL]	Dose-dependent effect	12.2 µM	13.9 µM
Oc1cc(O)c2oc3cc(O)c4oc5cc(O)cc(O)c5oc4c3oc2c1 [DIOXINODEHYDROECKOL]	Dose-dependent effect	5.35 µM	8 µM
Oc1cc(O)cc(Oc2c(O)cc(O)c3c2Oc2c(O)cc4oc5c(Oc6cc(O)cc(O)c6)c(O)cc(O)c5c4c2O3)c1 [PHLOROFUCOFUROECKOL A]	Dose-dependent effect	2.13 µM	1.3 µM
Oc1cc(O)cc(Oc2c(O)cc(O)c3c2Oc2c(O)cc(Oc4c(O)cc(O)cc4O)cc2O3)c1	Dose-dependent effect	8.59 µM	7.2 µM
